Drawing on ChEMBL document CHEMBL5678818, “Discovery of potent SOS1 inhibitors that block RAS activation via disruption of the RAS-SOS1 interaction” (Proc Natl Acad Sci U S A, 2019), this text covers Activity and IC50 for 33 compounds.

The structures appear in SMILES notation. Active and inactive are the calls of the source. The rule behind the calls is not given here.

The species entered for assay [1] is Homo sapiens. Kind of assay: Stabilization of N-terminal His10-tagged 15N-labeled recombinant human KRAS G12C/C118S mutant (1 to 169 residues) expressed in Escherichia coli/N-terminal His10-tagged wild-type recombinant human SOS1 catalytic domain (564 to 1049 residues) expressed in Escherichia coli at 1 mM incubated for 30 mins by 2D-NMR analysis.
For assay [2], the species on record is Homo sapiens. Kind of assay: Stabilization of N-terminal His10-tagged recombinant human KRAS G12C/C118S mutant (1 to 169 residues) expressed in Escherichia coli/Series S C1 sensor chip-immobilized biotinylated N-terminal His10-tagged wild-type recombinant human SOS1 catalytic domain (564 to 1049 residues) expressed in Escherichia coli at 100 to 500 uM measured for 360 secs by SPR analysis. As to conditions: dose 100-500 µM, time 360.0 sec. The method in brief: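 SOS1cat is immobilized on the chip, and 250 nM KRASG12C_C118S is flowed over with or without test compound. Compound alone at 100, 250 and 500 µM is also injected to gauge unspecific binding to SOS1cat. Buffer injection serves as the blank.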
A general note: In SPR one partner is held on a chip, and binding of the other changes the refractive index at the surface.

Assay [3] is filed under the species Homo sapiens. Kind of assay: Stabilization of N-terminal His10-tagged recombinant human KRAS G12C/C118S mutant (1 to 169 residues) expressed in Escherichia coli/N-terminal His10-tagged wild-type recombinant human SOS1 catalytic domain (564 to 1049 residues) expressed in Escherichia coli by HTRF analysis. The gist of the method:
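HTRF equilibrium-binding read-out of KRASG12C_C118S with SOS1cat, detected by fluorescently labelled antibodies including a terbium donor. Signal normalized with DMSO control as 100% and no-SOS1cat wells as 0%. Data are mean ± SD, n = 4.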
(Time-resolved FRET reads energy transfer from a long-lived donor to a nearby acceptor.)

In another assay the target is SOS1-KRAS (Homo sapiens, UniProt Q07889). As to the kind of experiment: Inhibition of N-terminal GST-tagged recombinant human KRAS G12C mutant (1 to 169 residues) expressed in Escherichia coli/N-terminal His10-tagged wild-type recombinant human SOS1 catalytic domain (564 to 1049 residues) expressed in Escherichia coli protein-protein interaction preincubated for 2 mins with KRAS followed by SOS1 addition measured after 60 mins in presence of anti-6His-XL665 by HTRF analysis.
SOS1-KRAS, sequence (Q07889 whole entry, looked up, stated change not applied, the tested form may be a part): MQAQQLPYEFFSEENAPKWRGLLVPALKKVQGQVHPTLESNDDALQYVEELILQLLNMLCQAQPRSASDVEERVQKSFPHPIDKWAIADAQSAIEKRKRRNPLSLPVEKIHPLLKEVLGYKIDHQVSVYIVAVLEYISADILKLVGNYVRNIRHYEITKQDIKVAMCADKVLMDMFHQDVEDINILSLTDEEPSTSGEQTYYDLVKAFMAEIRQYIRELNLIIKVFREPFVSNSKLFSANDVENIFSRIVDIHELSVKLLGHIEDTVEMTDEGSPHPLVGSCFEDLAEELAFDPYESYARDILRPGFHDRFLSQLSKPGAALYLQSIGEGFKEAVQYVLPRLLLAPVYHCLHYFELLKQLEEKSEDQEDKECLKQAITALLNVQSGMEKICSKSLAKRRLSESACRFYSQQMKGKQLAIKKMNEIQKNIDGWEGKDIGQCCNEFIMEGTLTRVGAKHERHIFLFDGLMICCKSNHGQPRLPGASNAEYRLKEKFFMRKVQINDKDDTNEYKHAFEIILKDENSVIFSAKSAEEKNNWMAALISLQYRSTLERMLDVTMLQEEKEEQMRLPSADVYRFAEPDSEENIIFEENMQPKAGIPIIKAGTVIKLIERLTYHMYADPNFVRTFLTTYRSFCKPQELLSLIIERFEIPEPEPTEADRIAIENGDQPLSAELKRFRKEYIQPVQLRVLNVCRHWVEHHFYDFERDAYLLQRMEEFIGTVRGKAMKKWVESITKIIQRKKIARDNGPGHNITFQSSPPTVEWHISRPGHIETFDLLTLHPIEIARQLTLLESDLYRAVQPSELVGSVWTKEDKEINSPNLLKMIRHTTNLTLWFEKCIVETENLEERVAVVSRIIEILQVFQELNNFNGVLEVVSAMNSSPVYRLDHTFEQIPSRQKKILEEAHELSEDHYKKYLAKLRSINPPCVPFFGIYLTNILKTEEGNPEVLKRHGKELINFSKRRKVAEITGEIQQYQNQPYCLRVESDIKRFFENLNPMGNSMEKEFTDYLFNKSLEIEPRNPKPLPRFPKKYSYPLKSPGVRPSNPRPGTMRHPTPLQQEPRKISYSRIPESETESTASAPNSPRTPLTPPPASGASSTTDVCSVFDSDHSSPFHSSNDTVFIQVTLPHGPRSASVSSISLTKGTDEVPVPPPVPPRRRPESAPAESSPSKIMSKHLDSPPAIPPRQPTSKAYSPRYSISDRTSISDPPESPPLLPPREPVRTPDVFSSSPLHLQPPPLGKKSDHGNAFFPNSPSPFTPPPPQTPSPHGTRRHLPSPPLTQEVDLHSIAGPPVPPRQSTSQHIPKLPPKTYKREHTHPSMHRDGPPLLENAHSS

The target of assay [4] is Epidermal growth factor receptor (Homo sapiens, UniProt P00533). As to the kind of experiment: Inhibition of human EGFR using biotin-aminohexyl-AEEEEYFELVAKKK as substrate preincubated for 15 mins followed by substrate/ATP addition measured after 20 mins by FRET assay.
Epidermal growth factor receptor, sequence (P00533 whole entry): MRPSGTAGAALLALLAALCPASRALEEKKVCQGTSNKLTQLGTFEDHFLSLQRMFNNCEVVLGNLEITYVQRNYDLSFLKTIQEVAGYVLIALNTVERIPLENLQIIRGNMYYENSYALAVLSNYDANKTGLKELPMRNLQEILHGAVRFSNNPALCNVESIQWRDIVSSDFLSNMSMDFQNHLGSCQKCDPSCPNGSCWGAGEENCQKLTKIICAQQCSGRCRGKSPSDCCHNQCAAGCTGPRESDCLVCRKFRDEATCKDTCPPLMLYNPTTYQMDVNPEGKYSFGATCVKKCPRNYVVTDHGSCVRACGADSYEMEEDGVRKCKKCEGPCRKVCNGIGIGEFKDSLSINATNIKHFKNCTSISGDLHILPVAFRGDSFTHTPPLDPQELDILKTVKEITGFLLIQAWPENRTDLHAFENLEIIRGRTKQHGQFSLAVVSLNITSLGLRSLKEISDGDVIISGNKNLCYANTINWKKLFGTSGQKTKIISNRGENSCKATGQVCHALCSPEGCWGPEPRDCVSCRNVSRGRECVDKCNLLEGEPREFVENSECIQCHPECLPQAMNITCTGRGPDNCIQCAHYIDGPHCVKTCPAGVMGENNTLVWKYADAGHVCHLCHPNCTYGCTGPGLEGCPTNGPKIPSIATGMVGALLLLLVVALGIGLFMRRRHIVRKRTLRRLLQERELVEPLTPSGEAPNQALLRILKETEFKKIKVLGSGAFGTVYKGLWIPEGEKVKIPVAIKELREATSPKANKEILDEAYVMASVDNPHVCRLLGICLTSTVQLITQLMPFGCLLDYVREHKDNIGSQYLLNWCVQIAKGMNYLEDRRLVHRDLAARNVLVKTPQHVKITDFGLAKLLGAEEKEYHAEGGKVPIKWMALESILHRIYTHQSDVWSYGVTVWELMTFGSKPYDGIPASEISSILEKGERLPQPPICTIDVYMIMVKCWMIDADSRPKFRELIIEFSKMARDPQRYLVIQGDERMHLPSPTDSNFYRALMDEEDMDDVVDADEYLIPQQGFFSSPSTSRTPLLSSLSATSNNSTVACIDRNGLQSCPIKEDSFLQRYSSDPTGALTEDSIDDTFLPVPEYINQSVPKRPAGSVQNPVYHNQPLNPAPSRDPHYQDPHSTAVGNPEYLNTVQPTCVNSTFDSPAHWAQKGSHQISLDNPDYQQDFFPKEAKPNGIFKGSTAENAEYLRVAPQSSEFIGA

In the case of `NCCCc1ccc(Cl)cc1`, the result in the assay listed under Homo sapiens [1], in the assay listed under Homo sapiens [2] and in the assay listed under Homo sapiens [3] was Active.

As usually defined, the IC50 is the point on the concentration scale where inhibition reaches its midpoint. `COc1cc2nc(C)nc(NC(C)c3ccc(-c4ccccc4CN(C)C)s3)c2cc1OC` (configuration not stated): the half-maximal inhibitory concentration (IC50) on SOS1-KRAS amounted to 40 nM.

With `COc1cc2nc(C)nc(NC(C)c3ccc(-c4ccccc4CNCc4ccccc4)s3)c2cc1OC` (configuration not stated), the IC50 on SOS1-KRAS is 470 nM.

As to `COc1cc2nc(C)nc(NC(C)c3ccc(-c4ccccc4CNCC(F)F)s3)c2cc1OC` (configuration not stated), the IC50 at SOS1-KRAS was determined as 780 nM.

Consider `COc1cc2nc(C)nc(N[C@H](C)c3cccc(Br)c3)c2cc1OC`, for which the concentration for half-maximal inhibition (IC50) at SOS1-KRAS is 170 nM; in assay [4], greater than 20000 nM.

As to `COc1cc2nccc(N[C@H](C)c3cccc4ccccc34)c2cc1OC`, the IC50 on SOS1-KRAS stood at 2590 nM.

In turn, `COc1cc2nc(C)nc(N[C@H](C)c3cccc4ccccc34)c2cc1OC` came in with a half-maximal inhibitory concentration (IC50) in assay [4] greater than 20000 nM.

Regarding `COc1cc2nc(C)nc(NC(C)c3ccc(-c4ccccc4C(N)=O)s3)c2cc1OC` (configuration not stated), the concentration for half-maximal inhibition (IC50) on SOS1-KRAS was 3210 nM.

In the case of `COc1cc2nc(C)nc(NC(C)c3ccc(-c4ccccc4C#N)s3)c2cc1OC` (configuration not stated), the IC50 at SOS1-KRAS was 590 nM.

`COc1cc2nc(C)nc(N(C)[C@H](C)c3cccc(Br)c3)c2cc1OC`: the IC50 (on SOS1-KRAS; in assay [4]) was greater than 20000 nM throughout.

Turning to `COc1cc2nc(C)nc(NC(C)c3ccc(-c4ccccc4[C@@H](C)N)s3)c2cc1OC` (some centres not stated), the half-inhibitory concentration (IC50) on SOS1-KRAS worked out at 200 nM.

For `COc1cc2nc(C)nc(NC(C)c3ccc(-c4ccccc4S(=O)(=O)N(C)C)s3)c2cc1OC` (configuration not stated), the concentration for half-maximal inhibition (IC50) on SOS1-KRAS amounted to 2160 nM.

As for `COc1cc2nc(C)nc(NC(C)c3ccc(-c4ccccc4[C@H](C)N)s3)c2cc1OC` (some centres not stated), the IC50 at SOS1-KRAS stood at 230 nM.

In the case of `O=C(CO)N1CCc2ccccc2C1`, the result in the assay filed under Homo sapiens [1], in the assay listed under Homo sapiens [2] and in the assay listed under Homo sapiens [3] was inactive.

As for `CCCCNCc1ccccc1-c1ccc(C(C)Nc2nc(C)nc3cc(OC)c(OC)cc23)s1` (configuration not stated), the IC50 at SOS1-KRAS was 98 nM.

For `COCCNCc1ccccc1-c1ccc(C(C)Nc2nc(C)nc3cc(OC)c(OC)cc23)s1` (configuration not stated), at SOS1-KRAS, the IC50 was determined as 100 nM.

Consider `COc1cc2nc(C)nc(NC(C)c3ccc(-c4ccccc4CNCC(F)(F)F)s3)c2cc1OC` (configuration not stated), for which the 50% inhibitory concentration (IC50) on SOS1-KRAS worked out at 3150 nM.

On to `COc1cc2nc(C)nc(NC(C)c3ccc(-c4ccccc4CN)s3)c2cc1OC` (configuration not stated), for which, at SOS1-KRAS, the IC50 is 80 nM.

Regarding `CNCc1ccccc1-c1ccc(C(C)Nc2nc(C)nc3cc(OC)c(OC)cc23)s1` (configuration not stated), the IC50 on SOS1-KRAS worked out at 41 nM.

`COc1cc2nc(C)nc(NC(C)c3ccc(-c4ccccc4S(C)(=O)=O)s3)c2cc1OC` (configuration not stated): the IC50 on SOS1-KRAS worked out at 1410 nM.

As for `CCNCc1ccccc1-c1ccc(C(C)Nc2nc(C)nc3cc(OC)c(OC)cc23)s1` (configuration not stated), the IC50 at SOS1-KRAS is 55 nM.

In the case of `COc1cc2nc(N(C)C)nc(N[C@H](C)c3cccc4ccccc34)c2cc1OC`, the IC50 was 800 nM on SOS1-KRAS and greater than 20000 nM in assay [4].

Take `COc1cc2nc(C)nc(NC(C)c3ccc(-c4ccccc4C(C)(C)N)s3)c2cc1OC` (configuration not stated): the IC50 on SOS1-KRAS came to 400 nM.

In the case of `COc1cc2nc(C(F)(F)F)nc(N[C@H](C)c3cccc4ccccc34)c2cc1OC`, the IC50 on SOS1-KRAS was 1450 nM; in assay [4], greater than 20000 nM.

As for `COc1cc2nc(C)nc(NC(C)c3ccc(-c4ccc(F)cc4CNC(C)=O)s3)c2cc1OC` (configuration not stated), the IC50 at SOS1-KRAS is 590 nM.

For the compound `COc1cc2nc(C)nc(NC(C)c3ccc(-c4ccccc4CCN)s3)c2cc1OC` (configuration not stated), the IC50 at SOS1-KRAS was determined as 51 nM.

`COc1cc2nc(C)nc(NC(C)c3ccc(-c4ccccc4CNCCO)s3)c2cc1OC` (configuration not stated): the IC50 at SOS1-KRAS was 46 nM.

As to `CCN(CC)Cc1ccccc1-c1ccc(C(C)Nc2nc(C)nc3cc(OC)c(OC)cc23)s1` (configuration not stated), the 50% inhibitory concentration (IC50) on SOS1-KRAS was 170 nM.

Take `COc1cc2nc(C)nc(NC(C)c3ccc(-c4ccccc4CN4CCC4)s3)c2cc1OC` (configuration not stated): the IC50 on SOS1-KRAS came to 76 nM.

For `COc1cc2nc(C)nc(NC(C)c3ccc(-c4ccccc4CN4CC(F)C4)s3)c2cc1OC` (configuration not stated), the IC50 on SOS1-KRAS was determined as 410 nM.

In the case of `COc1cc2nc(C)nc(NC(C)c3ccc(-c4ccccc4CO)s3)c2cc1OC` (configuration not stated), at SOS1-KRAS, the IC50 was determined as 280 nM.

Consider `COc1cc2ccnc(N[C@H](C)c3cccc4ccccc34)c2cc1OC`, for which the IC50 on SOS1-KRAS is 12200 nM; in assay [4], greater than 20000 nM.

Consider `COc1cc2nc(C)nc(NC(C)c3ccc(-c4ccccc4CN(C)CCO)s3)c2cc1OC` (configuration not stated), for which the IC50 on SOS1-KRAS is 47 nM.
